Screening results: PubChem, several laboratories
Hsp70 act: Hsp70 transcriptional activation, primary screen. HeLa Hsp70 promoter luciferase reporter, luminescence; scaled: vehicle 0, proteasome-inhibitor control 100%. activation, % at 10 µM. 200,000 tested, 0.04% active. AID 1203;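 active = activation above the mean across all tested compounds plus 3 SD, cutoff set per campaign, cut at about 5.5% in these data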;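 also: 100% = MG132 at 30 µM as the positive control and 0% = DMSO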
S1P3 antag: antagonists of human S1P3 receptor; Q99500; CHO S1P3 NFAT-BLA reporter, FRET fluorescence, antagonist mode; inhibition, % at 4.98 µM; 170,000 tested, 0.27% active; AID 485;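 active = inhibition above the plate cutoff, the mean inhibition of test wells on that plate plus 3 SD, cut at about 28% in these data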;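 also: cells challenged with S1P at its EC80 of 0.8 µM; blue over green emission ratio from cleaved BLA substrate after 4 h stimulation; 0% = S1P-stimulated wells and 100% = unstimulated DMSO-only wells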
CHOP inhibitor: inhibitors of CHOP induction in ER stress response; CHO-K1 CHOP-promoter luciferase, tunicamycin-induced, 15-18 h; inhibition, % at 10 µM; 220,000 tested, 3.8% active; AID 2732;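 active = compounds that reduced the stress-induced luciferase reporter signal by more than about 70% of percent inhibition, limit read from the data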;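 also: 0% = tunicamycin plus vehicle and 100% = wells without tunicamycin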
Mdm2 ligase inh: Mdm2 E3 ligase (human) inhibition; Q00987; cell-based MDM2 ubiquitination luciferase reporter, 2 h; 0 = plate control, 100 = twice control, blank-subtracted; signal enhancement, % at 5 µM; 210,000 tested, 0.11% active; AID 1230;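 active = signal enhancement of 30% or more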;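 also: luminescence tracks abundance of the self-degrading MDM2-luciferase fusion protein; higher signal means inhibition of MDM2 E3 ligase activity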
Target sequence (Q00987 whole entry, looked up, the tested form may be a part): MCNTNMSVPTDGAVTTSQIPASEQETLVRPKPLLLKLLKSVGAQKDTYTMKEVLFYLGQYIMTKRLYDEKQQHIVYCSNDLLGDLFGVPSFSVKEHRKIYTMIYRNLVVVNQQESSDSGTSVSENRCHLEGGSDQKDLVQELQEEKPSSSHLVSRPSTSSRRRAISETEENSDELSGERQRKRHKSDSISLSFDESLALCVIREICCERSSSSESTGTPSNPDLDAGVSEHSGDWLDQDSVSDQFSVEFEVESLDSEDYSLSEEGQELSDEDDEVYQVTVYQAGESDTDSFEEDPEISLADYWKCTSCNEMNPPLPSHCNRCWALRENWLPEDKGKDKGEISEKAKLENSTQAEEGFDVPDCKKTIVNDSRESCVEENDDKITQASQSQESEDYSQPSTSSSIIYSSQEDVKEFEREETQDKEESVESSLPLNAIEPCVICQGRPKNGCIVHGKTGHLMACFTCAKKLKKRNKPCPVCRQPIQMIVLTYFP
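Timing – 2 h compound exposure at 37 °C · Assay system – mammalian cells stably expressing self-ubiquitinating, self-degrading MDM2 E3–luciferase fusion · Amount – 2000 cells seeded into each well · Measure – % luminescence enhancement versus blank-corrected plate control mean · Measured by – SteadyLite luminescence, 15 min reagent step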
* hit, by the source's call; nt = no result given; ! = a repeat was not active. Shown are actives, neighbours in structure and some others; about 4% of the full set was active somewhere.

SMILES	Hsp70 act	S1P3 antag	CHOP inhibitor	Mdm2 ligase inh
Cc1cccc(-c2nnc3sc(-c4ccccc4C)nn23)c1	-0.3	10.5	83.2*	-0.9
COc1ccccc1CNC(=O)C1=CCN(S(=O)(=O)c2ccc(C)cc2)CC1	nt	6.6	8.4	-4.7
Cc1cc(C)cc(NC(=O)CSc2nc3c(c(=O)[nH]2)CN(Cc2ccc(F)cc2)CC3)c1	-0.1	0.5	36.3	-8.6
CCCCCCc1cc2cc(S(=O)(=O)c3ccc(F)cc3)c(=O)oc2cc1O	-0.2	2.1	94.4*	-14.2
CC1CCCN(c2nc(NCc3ccco3)nc(N)c2[N+](=O)[O-])C1 (stereo unspecified)	-0.3	17.4	29.6	8.5
O=C(CCCOc1ccc(Cl)cc1Cl)NCCCO	-0.2	-18.9	31.5	7.4
COc1ccc(-c2cc3ccccc3n2CC(O)CN2CCN(CCO)CC2)cc1 (stereo unspecified)	-0.2	-28.7	-14.4	-6.7
O=C(Nc1nc(-c2cccnc2)cs1)c1cccc([N+](=O)[O-])c1	-0.5	-1.0	88.0*	-8.6
CCOC(=O)c1c(NC(=O)CSc2nnnn2C)sc(C)c1-c1ccc(C)cc1	-0.2	23.0	54.0	-8.7
CN1C(=S)SC2CS(=O)(=O)CC21 (stereo unspecified)	nt	-3.1	-2.5	-11.7
CCn1c(CC(=O)Nc2ccc(C)c(Cl)c2)nnc1SCC(=O)Nc1nc(C)cs1	-0.1	nt	78.5*	-14.7
CCCOc1ccc(NC(=O)CC2C(=O)N(CC)C(=S)N2CCNC(C)=O)cc1 (stereo unspecified)	-0.4	14.7	22.4	-4.8
Cc1cccc(NC(=O)c2nc[nH]c2C(=O)NCC(=O)OC(C)(C)C)c1	nt	nt	58.3	0.5
COc1ccc(/C=N/NC(=O)C2c3ccccc3-c3ccccc32)cc1	-0.1	6.8	80.3*	10.4
Fc1ccc(N/N=C/C=C/c2ccccc2)c(F)c1	-0.1	10.4	77.0*	-8.2
COc1cc(OC)cc(C(=O)NCC(=O)OCC(=O)/C=C2/N(C)c3ccccc3C2(C)C)c1	-0.3	-13.8	60.6	-22.1
O=C(NC12CC3CC(CC(C3)C1)C2)C1CC(=O)N(c2ccccc2)C1 (stereo unspecified)	-0.3	nt	26.5	-7.0
O=C(O)CN1C(=O)c2ccc(Oc3ccc4c(c3)C(=O)N(CC(=O)O)C4=O)cc2C1=O	nt	-1.0	-16.6	-7.7
Cc1ccccc1N(CC(=O)N/N=C/c1ccc(Cl)cc1)C(=O)c1ccccc1	-0.2	nt	72.5*	-7.5
Cc1c(Cl)cccc1-n1c(SCC(=O)N(C)Cc2ccccc2)nnc1-c1ccncc1	0.0	nt	-4.9	-9.3
O=S1(=O)c2ccccc2C(CCO)N1Cc1ccccc1 (stereo unspecified)	nt	nt	4.4	25.8
CCOc1cc(C)nc(N2CCCC(C(=O)NCc3ccccc3F)C2)n1 (stereo unspecified)	-0.3	-0.4	70.7*	14.4
O=C(COc1cc(Cl)c(Cl)cc1Cl)Nc1cccc(O)c1	nt	-17.3	79.2*	nt
CCc1c(C#N)c(SCCC(=O)Nc2ccc(F)cc2)nc2c1C(=O)CC(C)(C)C2	0.1	nt	87.8*	-11.0
CSc1ccccc1NC(=O)c1cc(CC(C)C)on1	0.2	-1.4	75.2*	-7.6
SMILES	Hsp70 act	S1P3 antag	CHOP inhibitor	Mdm2 ligase inh
Cc1nc(CSc2nsc(/C=C/N(C)C)c2C#N)cs1	-0.5	-1.1	23.9	31.1*
CN(C)S(=O)(=O)N1CCN(C(=O)c2cccs2)CC1	-0.4	nt	-7.0	-6.6
Cc1ccc(-n2c(COc3c(C)cccc3C)nnc2SCC(=O)Nc2nccs2)cc1	-0.1	nt	33.4	-23.7
Cc1ccc(-n2nc(C)c3c(C)c(CCC(=O)NCc4ccco4)c(C)nc32)cc1	nt	-1.7	70.2*	-8.8
Cc1nc(N(C)C)c2sc(=S)n(C)c2n1	-0.1	95.9*	14.2	-11.3
O=C(Cc1cccs1)Nc1nnc(SCc2cccc3ccccc23)s1	-0.1	-0.8	2.5	-11.1
Cc1ccc2c(c1)sc1nc(=O)n(-c3ccc(Cl)cc3)c(=O)n12	-0.1	nt	79.5*	-3.1
CN(C)C(=O)/C(C#N)=C\c1cc(Br)c(Sc2ccc(Cl)cc2)o1	-0.4	4.6	79.7*	-12.6
Cc1ccc(OCc2ccc(C(=O)Nc3nc4ccccc4n3Cc3ccccc3)o2)c([N+](=O)[O-])c1	0.4	nt	87.9*	-11.4
CCOc1ccccc1C(=O)Nc1nncs1	-0.3	-31.7	19.4	-3.3
CCN(CC)C(=S)SC1CCCCN(C(=O)c2ccccc2)C1=O (stereo unspecified)	nt	-9.1	0.0	-2.4
CCN(CC)c1ccc2c(Cl)c(Br)c(=O)oc2c1	-0.5	27.8	94.5*	-15.7
O=C(COC(=O)CCCN=C1NS(=O)(=O)c2ccccc21)NC(=O)NC1CCCC1	-0.1	-24.9	-13.8	-1.2
COc1ccc(OCC(=O)Sc2ccc(C)cc2)cc1	-0.3	nt	83.4*	-14.9
Cc1cccc(-n2c(=O)[nH]c3c(C(N)=O)nc(-c4ccccc4Cl)nc32)c1	-0.2	-1.9	91.1*	-12.2
CN(C)c1ccnc2c[cH-]cc12.[Fe].c1ccc(-[c-]2[c-](-c3ccccc3)[c-](-c3ccccc3)[c-](-c3ccccc3)[c-]2-c2ccccc2)cc1 (stereo unspecified)	nt	nt	87.5*!	-7.5
N#C/C(=C\c1cn(Cc2cccc(F)c2)c2ccccc12)C(=O)NCc1ccco1	-0.2	-7.9	12.7	4.1
O=C(CN1C(=O)S/C(=C\c2ccccc2)C1=O)NNC(=O)c1ccccc1O	0.0	-0.2	53.0	1.2
O=C(NCCC1=CCCCC1)C(=O)NCC1OCCCN1S(=O)(=O)c1ccc(F)cc1 (stereo unspecified)	-0.2	-12.4	27.4	0.7
CCOC(=O)CSc1nc2sc(C)c(C)c2c(=O)[nH]1	-0.1	-19.2	26.2	-23.5
CCOc1ccccc1NC(=O)c1cc(C(=O)c2cc(Br)ccc2O)coc1=N	-0.1	-0.7	72.1*	-3.0
O=C(Nc1nc(-c2ccccn2)cs1)c1ccc(Br)s1	-0.1	nt	-29.1	44.9*
Clc1ccc(CSc2nnc(-c3ccccn3)n2Cc2ccco2)c(Cl)c1	-0.1	nt	82.0*	-1.9
COC(=O)C(Cc1ccccc1)NC(=O)COc1ccc(C(C)(C)C)cc1 (stereo unspecified)	0.1	nt	92.6*	-11.8
Cc1ccc(CSCCNC(=O)CSc2ccccc2)cc1	-0.3	5.6	27.0	6.9
SMILES	Hsp70 act	S1P3 antag	CHOP inhibitor	Mdm2 ligase inh
CCOc1cc(S(=O)(=O)Nc2ccc(Cl)cn2)ccc1Cl	-0.3	nt	20.0	-4.1
COc1ccccc1Cc1nc(-c2cccnc2)no1	nt	-13.6	-11.9	-6.6
Cc1nc2cc(-c3cccc(F)c3)nn2c(C)c1CCC(=O)NC(C)CCc1ccco1 (stereo unspecified)	-0.2	-28.5	81.7*	-15.5
CC(C)Cn1c(SCc2nc3ccccc3c(=O)[nH]2)nc2ccccc2c1=O	-0.2	nt	82.4*	-9.4
Cc1ccc(SCCn2nc(C(=O)O)c3ccccc3c2=O)cc1	0.2	1.1	32.1	-8.8
CCOc1ccc(CN2CCN(C3CCSCC3)CC2CCO)cc1 (stereo unspecified)	0.2	-6.7	6.1	-4.3
O=C(N/N=C/c1cc(Cl)cc([N+](=O)[O-])c1O)NC12CC3CC(CC(C3)C1)C2	-0.2	-8.0	80.5*	4.7
CC(=O)Nc1ccc(NC(=O)c2ccc(Cn3cc(Cl)cn3)cc2)cc1	-0.3	1.1	92.1*	-13.2
Cc1ccccc1N1CCN(Cc2cccc(C(=O)O)c2)CC1	-0.1	9.2	17.1	-1.3
COc1nnc(-c2ccc(N3CCCCC3)c(NC(=O)C3CCCCC3)c2)c2ccccc12	-0.3	nt	79.6*	-23.5
CN(C)C(=O)C1CCC(=O)N1Cc1cccs1 (stereo unspecified)	-0.3	-2.5	-9.1	-33.3
CCOC(=O)C(Oc1ccc2c(-c3ccc(OC)cc3)cc(=O)oc2c1C)c1ccccc1 (stereo unspecified)	-0.1	nt	54.8	-15.8
NC(=O)C1CCCN(C(=S)Nc2cccc3ccccc23)C1 (stereo unspecified)	-0.4	-9.5	19.9	-4.6
